Measured values pooled from the literature.
Protocols differ between the studies behind these lines.
Target: Tyrosine-protein kinase Fgr (FGR, Homo sapiens, UniProt P09769)

Structure (SMILES) | observed | mode | technique | concentration | measurement | result
NS(=O)(=O)c1cc(NC(=O)Cc2ccccc2)ccc1Oc1cccc(Cl)c1 | cell-free assay |  | competition with immobilised ligand | 1 µM | remaining binding | 100%
Cn1c2c(Cl)c(Cl)ccc2c2cn[nH]c(=O)c21 | thermal stability |  | DSF | 10 µM | ΔTm | -0.1 °C
COc1cc(-c2cn(C3CCc4c(F)cccc4N(CC(F)(F)F)C3=O)nn2)ccc1-n1cnc(C)c1 (stereo not shown) | cell-free assay |  | competition with immobilised ligand | 1 µM | remaining binding | 100%
CN(c1nccc(-c2cnn3ncccc23)n1)C1CC1 | cell-free assay |  |  | 1 µM | remaining signal | 100%
O=C1NC(=O)c2cc(Nc3ccc(F)cc3)c(Nc3ccc(F)cc3)cc21 | cell-free assay |  |  | 0.5 µM | remaining signal | 96.3%
O=C(Nc1cnn(-c2csc(C(=O)NC3COC3)c2)c1)Nc1c(F)cccc1Cl | enzyme activity | inhibitor |  | 5 µM | remaining activity | 95.5%
O=C(N1CCS(=O)(=O)CC1)N1C[C@H](c2ccc(OC(F)(F)F)cc2)C[C@H](c2nc(C3CC3)no2)C1 | cell-free assay |  | competition with immobilised ligand | 1 µM | remaining binding | 100%
O=C1Nc2ccc(Cl)cc2C1=Cc1cc(Cl)c(O)c(Cl)c1 | cell-free assay |  |  | 0.5 µM | remaining signal | 84.8%
CC1(C)NC(=O)c2[nH]c3c(Cl)c(Cl)ccc3c2C1C#N (stereo not shown) | thermal stability |  | DSF | 10 µM | ΔTm | 0.2 °C
CNC(=O)c1ccc(Nc2ncc(C(F)(F)F)c(NCc3nccnc3N(C)S(C)(=O)=O)n2)cc1 | cell-free assay |  | competition with immobilised ligand | 0.1 µM | remaining binding | 81%
CCCOc1ccc(OC)c(F)c1C(=O)c1ccc(C(=O)N[C@@H]2CNC[C@H]2NC(=O)c2ccc3[nH]ncc3c2)cc1 | enzyme activity | inhibitor |  | 10 µM | remaining activity | 65%
Cn1c2c(c3ccc(Cl)c(Cl)c31)C(C#N)C1(CCNCC1)NC2=O (racemic) | thermal stability |  | DSF | 10 µM | ΔTm | 0.1 °C
COc1cc(Cl)c(C(=O)N[C@@H](CN[C@H]2CC[C@@H](N)CC2)Cc2ccc(C#N)cc2)cc1-c1ccc(CN[C@H](C)c2ccc(C)cc2)o1 | enzyme activity | inhibitor |  | 1 µM | remaining activity | 87%
Cc1ccc(Nc2nccc(N(C)c3ccc4c(C)n(C)nc4c3)n2)cc1S(N)(=O)=O | cell-free assay |  |  | 0.5 µM | remaining signal | 35.8%
O=C1CCc2cc(Nc3cc(OC4CCOCC4)c([N+](=O)[O-])cc3Cl)ccc2N1 | cell-free assay |  | competition with immobilised ligand | 1 µM | remaining binding | 100%
CC(C)(C)c1nc2c(s1)c1nc(N)ncc1c1ccc(NS(=O)(=O)c3c(F)cccc3F)c(F)c12 | enzyme activity | inhibitor | radiometric | 1 µM | remaining activity | 91%
CS(=O)(=O)c1cc(C2(NC(=O)c3cncc4c3cnn4-c3ccc(F)cc3)CC2)ccn1 | cell-free assay |  | competition with immobilised ligand | 1 µM | remaining binding | 100%
Cc1sc(C(=O)NC2COC2)cc1-n1cc(NC(=O)Nc2c(F)cccc2Cl)cn1 | enzyme activity | inhibitor |  | 10 µM | remaining activity | 80.2%
CCN(CC)CCNC(=O)c1c(C)[nH]c(/C=C2\C(=O)Nc3ccc(F)cc32)c1C | enzyme activity | inhibitor |  | 0.3 µM | inhibition | 77%
COc1cc2ncnc(Nc3ccc(Oc4ccccc4)cc3C)c2cc1OC | enzyme activity | inhibitor |  | 1 µM | inhibition | 98%
CCN(CC)c1ccc(C2=NNC(=O)CC2C)cc1[N+](=O)[O-] (stereo not shown) | enzyme activity | inhibitor |  | 10 µM | remaining activity | 85%
CNC(=O)c1cc(Oc2ccc(NC(=O)Nc3ccc(Cl)c(C(F)(F)F)c3)cc2)ccn1 | enzyme activity | inhibitor |  | 10 µM | inhibition | 39%
CN(c1ccnc(CNc2nc(Nc3ccc4c(c3)CC(=O)N4)ncc2C(F)(F)F)n1)S(C)(=O)=O | cell-free assay |  | competition with immobilised ligand | 1 µM | remaining binding | 58%
CN1CCC2(CC1)NC(=O)c1c(c3ccc(Cl)c(Cl)c3n1C)C2C#N (racemic) | thermal stability |  | DSF | 10 µM | ΔTm | 0.1 °C
O=C(Nc1cccnn1)N1CCC(=Cc2cccc(Oc3ccc(C(F)(F)F)cn3)c2)CC1 | cell-free assay |  | competition with immobilised ligand | 1 µM | remaining binding | 63%
Cc1ccc(C(=O)NCc2ccsc2)cc1C#Cc1cn(C(C)C)c2ncnc(N)c12 | enzyme activity | inhibitor |  | 1 µM | activity vs control | 2%
Cc1ccc(NC(=O)c2ccc(C)c(C(F)(F)F)c2)cc1C#Cc1nn(C2CCC(O)CC2)c2ncnc(N)c12 (stereo not shown) | cell-free assay |  |  | 10 µM | remaining signal | 2%
Cn1c2c(c3ccc(Cl)c(Cl)c31)C(C#N)C(C)(C)NC2=O (stereo not shown) | thermal stability |  | DSF | 10 µM | ΔTm | 0.1 °C
